Laboratory results taken from ChEMBL document CHEMBL1255569, “Synthesis of ester prodrugs of 9-(S)-[3-hydroxy-2-(phosphonomethoxy)propyl]-2,6-diaminopurine (HPMPDAP) as anti-poxvirus agents” (J Med Chem, 2010).

Assays:
[1] = Cytotoxicity against HEL assessed as change in cell morphology; format: cell-based; conditions: human, HEL cells
Method in brief: (§1)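 Microscopic inspection of cultures exposed to test compounds. MCC is the minimum compound concentration causing a microscopically detectable alteration of cell morphology.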

Human alphaherpesvirus 2 = assay: Antiviral activity against […] infected in HEL assessed as reduction in virus-induce cytopathicity; format: functional, organism-based; conditions: Human alphaherpesvirus 2, strain G
[2] = Cytotoxicity against HEL; format: cell-based; conditions: human, HEL cells
Method in brief: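 HEL cells were seeded at 5 × 10³ cells/well and allowed to proliferate for 24 h, then given medium with graded compound concentrations. After 3 days at 37 °C, cells were counted with a Coulter counter. CC50 (μM) is the concentration halving proliferation relative to untreated controls, estimated from plots of cell number (% of control) against concentration.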

Human alphaherpesvirus 1 [3] = assay: Antiviral activity against acyclovir-resistant HSV1 KOS infected in HEL assessed as reduction in virus-induce cytopathicity; format: functional, organism-based; conditions: Human alphaherpesvirus 1, KOS
Human betaherpesvirus 5 [4] = assay: Antiviral activity against Human cytomegalovirus Davis infected in HEL assessed as reduction in virus-induce cytopathicity; format: functional, organism-based; conditions: Human betaherpesvirus 5, Davis
Vaccinia virus = assay: Antiviral activity against Vaccinia virus infected in HEL assessed as reduction in virus-induce cytopathicity; format: functional, organism-based; conditions: Orthopoxvirus vaccinia
Human alphaherpesvirus 3 [5] = assay: Antiviral activity against acyclovir-resistant VZV OKA infected in HEL assessed as reduction in virus-induce cytopathicity; conditions: Human alphaherpesvirus 3, OKA
Human betaherpesvirus 5 [6] = assay: Antiviral activity against Human cytomegalovirus AD169 infected in HEL assessed as reduction in virus-induce cytopathicity; format: functional, organism-based; conditions: Human betaherpesvirus 5, AD169
Human alphaherpesvirus 1 [7] = assay: Antiviral activity against HSV1 KOS infected in HEL assessed as reduction in virus-induce cytopathicity; format: functional, organism-based; conditions: Human alphaherpesvirus 1, KOS
Human betaherpesvirus 6 = assay: Antiviral activity against Human herpesvirus 6 infected in HEL assessed as reduction in virus-induce cytopathicity; format: functional, organism-based
[8] = Cytotoxicity against human HSB2 cells assessed as change in cell morphology; format: cell-based, CCRF-HSB-2; method in brief: as §1
Human alphaherpesvirus 3 [9] = assay: Antiviral activity against acyclovir-resistant VZV 07/1 infected in HEL assessed as reduction in virus-induce cytopathicity; conditions: Human alphaherpesvirus 3, 07/1

| SMILES | MCC [1] | EC50 (Human alphaherpesvirus 2) | MCC [2] | EC50 (Human alphaherpesvirus 1 [3]) | EC50 (Human betaherpesvirus 5 [4]) | EC50 (Vaccinia virus) | EC50 (Human alphaherpesvirus 3 [5]) | EC50 (Human betaherpesvirus 5 [6]) | CC50 [2] | EC50 (Human alphaherpesvirus 1 [7]) | EC50 (Human betaherpesvirus 6) | MCC [8] | EC50 (Human alphaherpesvirus 3 [9]) |
| --- | --- | --- | --- | --- | --- | --- | --- | --- | --- | --- | --- | --- | --- |
| Nc1nc2c(ncn2COCCO)c(=O)[nH]1 [ACYCLOVIR] | > 444 µM | 300 nM | 1.58 mM | 125000 nM | – | – | – | – | – | – | – | – | – |
| CC(C)(C)C(=O)OCO[P@]1(=O)CO[C@@H](Cn2cnc3c(N)nc(N)nc32)CO1 | ≥ 231 µM | 1780 nM | – | 3330 nM | 15500 nM | 370 nM | 720 nM | 14000 nM | > 222000 nM | 1830 nM | 14600 nM | 64.7 µM | 160 nM |
| CCCCCCCCCCCCCCCCOCCCOP(=O)(O)CO[C@H](CO)Cn1cnc2c(N)nc(N)nc21 | ≥ 6.4 µM | 7.1 nM | – | 2.7 nM | 3.7 nM | 0.74 nM | 2.7 nM | 21 nM | ≥ 161000 nM | 4.5 nM | 10300 nM | 40 µM | 0.21 nM |
| Nc1nc(N)c2ncn(C[C@H]3COP(=O)(O)CO3)c2n1 | > 333 µM | 4330 nM | – | 3600 nM | 10000 nM | 530 nM | 370 nM | 15000 nM | > 333000 nM | 3600 nM | – | – | 770 nM |
| Nc1ccn(C[C@@H](CO)OCP(=O)(O)O)c(=O)n1 [CIDOFOVIR] | ≥ 317 µM | 2190 nM | – | 1370 nM | 790 nM | 7300 nM | 130 nM | 1140 nM | 511000 nM | 1620 nM | – | – | 110 nM |
| CCCCCCCCCCCCCCCCOCCCOP1(=O)CO[C@@H](Cn2cnc3c(N)nc(N)nc32)CO1 (stereo partly drawn) | 6.9 µM | 53 nM | – | 53 nM | 21 nM | 11 nM | 12 nM | 34 nM | 13700 nM | 31 nM | 160 nM | 8.6 µM | 1.7 nM |
| CCCCCCCCCCCCCCCCOCCO[P@@]1(=O)CO[C@@H](Cn2cnc3c(N)nc(N)nc32)CO1 | 35.2 µM | 8 nM | – | 7 nM | 5 nM | 2.6 nM | 1.8 nM | 11 nM | 30000 nM | 10 nM | > 44000 nM | 0.5 µM | 0.18 nM |
| CCCCCCCCCCCCCCCCOCCO[P@]1(=O)CO[C@@H](Cn2cnc3c(N)nc(N)nc32)CO1 | 35.2 µM | 26 nM | – | 17 nM | 8 nM | 3.5 nM | 4 nM | 15 nM | 28100 nM | 26 nM | > 44000 nM | 0.5 µM | 0.7 nM |
| CCCCCCCCCCCCCCCCCCOCCO[P@@]1(=O)CO[C@@H](Cn2cnc3c(N)nc(N)nc32)CO1 | 6.7 µM | 11 nM | – | 7 nM | 8 nM | 5 nM | 4.7 nM | 27 nM | 15100 nM | 13 nM | > 42000 nM | 0.5 µM | 0.7 nM |
| CCCCCCCCCCCCCCCCCCOCCOP(=O)(O)CO[C@H](CO)Cn1cnc2c(N)nc(N)nc21 | ≥ 6.3 µM | 2.2 nM | – | 0.85 nM | 9.4 nM | 0.74 nM | 1.3 nM | 41 nM | 18800 nM | 0.8 nM | 34600 nM | ≥ 39.3 µM | 0.08 nM |
